Laboratory results taken from ChEMBL document CHEMBL1122525, “Synthesis and antifungal activity of (E)-N-(6,6-dimethyl-2-hepten-4-ynyl)-N-methyl-1-naphtha lenemethanamine (SF 86-327) and related allylamine derivatives with enhanced oral activity” (1984).
In brackets after ≈: the same amount, converted by molar mass.

Experiments:
Candida parapsilosis = test: In vitro minimum inhibitory concentration (MIC) against isolates of Candida parapsilosis in Sabouraud's dextrose broth; format: functional; conditions: Lodderomyces parapsilosis
Procedure, shortened: (§1)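 Tube broth dilution in Sabouraud's dextrose broth, pH 6.5. Compounds were dissolved in Me₂SO and serially diluted in medium, then incubated at 30 °C. Growth control was read at 48 h for Candida albicans and C. parapsilosis, 72 h for Aspergillus fumigatus, and 7 days for Sporothrix schenckii and the dermatophytes. MIC is the lowest concentration with no macroscopic growth.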

Epidermophyton floccosum = test: In vitro minimum inhibitory concentration (MIC) against isolates of Epidermophyton floccosum in Sabouraud's dextrose broth; format: functional; procedure, shortened: as §1
Microsporum canis = test: In vitro minimum inhibitory concentration (MIC) against isolates of Microsporum canis in Sabouraud's dextrose broth; format: functional; procedure, shortened: as §1
Sporothrix schenckii = test: In vitro minimum inhibitory concentration (MIC) against isolates of Sporothrix schenck ii in Sabouraud's dextrose broth; format: functional; procedure, shortened: as §1
Trichophyton benhamiae = test: In vitro minimum inhibitory concentration (MIC) against isolates of Trichophyton mentagrophytes in Sabouraud's dextrose broth; format: functional, Arthroderma benhamiae; procedure, shortened: as §1
Aspergillus fumigatus = test: In vitro minimum inhibitory concentration (MIC) against isolates of Aspergillus fumigatus in Sabouraud's dextrose broth; format: functional; procedure, shortened: as §1
Candida albicans = test: In vitro minimum inhibitory concentration (MIC) against isolates of Candida albicans in Sabouraud's dextrose broth; format: functional; procedure, shortened: as §1
Cavia porcellus [1] = test: Compound was evaluated in vivo for the activity (% mycological cure) by oral treatment of guinea pig dermatophytosis caused by Trichophyton mentagrophytes. Dose =5 mg/kg/day; format: functional
Procedure, shortened: (§2)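 Guinea pigs, 8–10 per dose, with shorn lumbar backs were inoculated over a 3.5 cm circle with 0.1 mL Sabouraud 2% dextrose broth carrying 10^6 cfu T. mentagrophytes. Compound in miglyol 812 was given as 0.5 mL by stomach tube once daily for 9 days from the inoculation day. One day after the last dose, hairs from lesions were cultured and hair-root regions examined microscopically for fungal growth.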

Cavia porcellus [2] = test: Compound was evaluated in vivo for the activity (% mycological cure) by oral treatment of guinea pig dermatophytosis caused by Trichophyton mentagrophytes. Dose = 10 mg/kg/day; format: functional; procedure, shortened: as §2
Cavia porcellus [3] = test: Compound was evaluated in vivo for the activity (% mycological cure) by oral treatment of guinea pig dermatophytosis caused by Trichophyton mentagrophytes. Dose = 5 mg/kg/day; format: functional; procedure, shortened: as §2
Cavia porcellus [4] = test: Compound was evaluated in vivo for the activity (% mycological cure) by oral treatment of guinea pig dermatophytosis caused by Trichophyton mentagrophytes. Dose = 75 mg/kg/day; format: functional; procedure, shortened: as §2
Cavia porcellus [5] = test: Compound was evaluated in vivo for the activity (% mycological cure) by oral treatment of guinea pig dermatophytosis caused by Trichophyton mentagrophytes. Dose = 150 mg/kg/day; format: functional; procedure, shortened: as §2
Cavia porcellus [6] = test: Compound was evaluated in vivo for the activity (% mycological cure) by oral treatment of guinea pig dermatophytosis caused by Trichophyton mentagrophytes. Dose = 37.5 mg/kg/day; format: functional; procedure, shortened: as §2
Cavia porcellus [7] = test: Compound was evaluated in vivo for the activity (% mycological cure) by topical treatment of guinea pig dermatophytosis caused by Trichophyton mentagrophytes (0.125% of compound); format: functional
Procedure, shortened: (§3)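 Infection model: 8–10 guinea pigs per dose level, lumbar backs shorn, 10^6 cfu T. mentagrophytes in 0.1 mL Sabouraud 2% dextrose broth applied over a 3.5 cm diameter area. Starting 48 h post-inoculation, 0.4 mL compound solution in PEG 400/ethanol 75/25 (v/v) was spread on the lesion once daily for 7 days. Read-out on day 3 after the last treatment: hair cultures checked microscopically for growth at hair roots.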

Cavia porcellus [8] = test: Compound was evaluated in vivo for the activity (% mycological cure) by topical treatment of guinea pig dermatophytosis caused by Trichophyton mentagrophytes (0.5% of compound); format: functional; procedure, shortened: as §3

SMILES | MIC (Candida parapsilosis) [µg/mL] | MIC (Epidermophyton floccosum) [µg/mL] | MIC (Microsporum canis) [µg/mL] | MIC (Sporothrix schenckii) [µg/mL] | MIC (Trichophyton benhamiae) [µg/mL] | MIC (Aspergillus fumigatus) [µg/mL] | MIC (Candida albicans) [µg/mL] | Activity (Cavia porcellus [1]) [%] | Activity (Cavia porcellus [2]) [%] | Activity (Cavia porcellus [3]) [%] | Activity (Cavia porcellus [4]) [%] | Activity (Cavia porcellus [5]) [%] | Activity (Cavia porcellus [6]) [%] | Activity (Cavia porcellus [7]) [%] | Activity (Cavia porcellus [8]) [%]
CCCCC#CC#CCN(C)Cc1cccc2ccccc12 | 100 (≈ 346 µM) | 3.1 (≈ 10.7 µM) | 0.8 (≈ 2.76 µM) | 100 (≈ 346 µM) | 0.2 (≈ 0.691 µM) |  |  |  |  |  |  |  |  |  | 
CCC(C)C#C/C=C/CN(C)Cc1cccc2ccccc12 (configuration not stated) | 0.4 (≈ 1.37 µM) | 0.006 (≈ 0.0206 µM) | 0.006 (≈ 0.0206 µM) | 0.8 (≈ 2.75 µM) | 0.01 (≈ 0.0343 µM) | 100 (≈ 343 µM) | 100 (≈ 343 µM) | 23 | 75 |  |  |  |  |  | 
CCCCC#C/C=C\CN(C)Cc1cccc2ccccc12 | 100 (≈ 343 µM) | 100 (≈ 343 µM) | 0.2 (≈ 0.686 µM) | 50 (≈ 172 µM) | 0.2 (≈ 0.686 µM) |  |  |  |  |  |  |  |  |  | 
CN(C/C=C/C#CC(C)(C)C)Cc1cccc2ccccc12 [TERBINAFINE] | 0.4 (≈ 1.37 µM) | 0.006 (≈ 0.0206 µM) | 0.006 (≈ 0.0206 µM) | 0.4 (≈ 1.37 µM) | 0.006 (≈ 0.0206 µM) | 0.8 (≈ 2.75 µM) | 25 (≈ 85.8 µM) |  | 100 | 98 |  |  |  |  | 
CCCCC#C/C=C/CN(C)Cc1cccc2ccccc12 | 0.4 (≈ 1.37 µM) | 0.01 (≈ 0.0343 µM) | 0.01 (≈ 0.0343 µM) | 1.6 (≈ 5.49 µM) | 0.01 (≈ 0.0343 µM) | 100 (≈ 343 µM) | 100 (≈ 343 µM) |  | 15 | 0 | 100 | 100 | 83 | 83 | 100
CN(C/C=C/c1ccccc1)Cc1cccc2ccccc12 [NAFTIFINE] | 1.6 (≈ 5.57 µM) | 0.2 (≈ 0.696 µM) | 0.1 (≈ 0.348 µM) | 1.6 (≈ 5.57 µM) | 0.05 (≈ 0.174 µM) |  |  |  |  |  |  |  |  | 35 | 65
CCCC/C=C/C=C/CN(C)Cc1cccc2ccccc12 | 1.6 (≈ 5.45 µM) | 0.2 (≈ 0.682 µM) | 0.1 (≈ 0.341 µM) | 3.1 (≈ 10.6 µM) | 0.05 (≈ 0.17 µM) |  |  |  |  |  |  | 43 |  | 40 | 69
CCCC/C=C/C#CCN(C)Cc1cccc2ccccc12 | > 100 | 1.6 (≈ 5.49 µM) | 0.2 (≈ 0.686 µM) | > 100 | 0.2 (≈ 0.686 µM) |  |  |  |  |  |  |  |  |  | 
